Only some compounds are listed: those with a hit (about 3.4% of all), similar ones and a draw of the others.
IMP-1 inh: IMP-1 metallo-beta-lactamase inhibitors, primary screen, biochemical, epi-absorbance readout, Pseudomonas aeruginosa enzyme; hit rate 0.45% among 290,000; AID 1556, 2009; inhibition, % at 5.6 µM; metallo-beta-lactamase IMP-1 (Pseudomonas aeruginosa); purified IMP-1, nitrocefin hydrolysis, epi-absorbance fluorescence;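 active = inhibition above the mean plus 3 SD of all compounds in the same screening run, cut at about 4.5% in these data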;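 also: 0% = IMP-1 with DMSO and 100% = DMSO wells lacking enzyme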
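System: purified recombinant IMP-1 beta-lactamase. Medium: Zinc- and detergent-supplemented HEPES buffer, pH 7.1. Compound: one 5.6 µM dose […]. Schedule: 15 min preincubation plus 25 min reaction at 25 °C. Technique: Epi-absorbance fluorescence, 480 nm excitation, 530 nm emission.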
MEKK2 mut-MEK5: MEK5 binding signal on mutant MEKK2 PB1, primary screen, biochemical, multiplex bead flow cytometry, Alexa488-MEK5; hit rate 0.35% among 290,000; Alexa488-MEK5 binding to MEKK2 mutant; percent response, % at 10 µM; in the data active = percent response above about 24%, passing the limit was not always enough
MEKK2wt PB1 HTS: modulators of MEK5 binding to wildtype MEKK2, primary screen, biochemical, multiplex bead flow cytometry, Alexa488-MEK5; hit rate 1.1% among 290,000; Mitogen-activated protein kinase kinase kinase 2 (Homo sapiens), Q9Y2U5; Alexa488-MEK5 binding to MEKK2 WT; actives lie on both sides; binding response (% of control), % at 10 µM; in the data active = binding response below about 67% or above about 130%
MEKK3 PB1 HTS: modulators of MEKK3-MEK5 PB1 binding, primary screen, biochemical, wildtype MEKK3, multiplex bead flow cytometry, Alexa488-MEK5. bead-based flow cytometry, Alexa488-MEK5 binding to MEKK3; actives lie on both sides; 0 = blocked by unlabeled MEK5, 100 = vehicle. binding response (% of control), % at 10 µM. hit rate 1.4% among 290,000. AID 1529, 2009;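 active = binding response more than 3 SD above or below the average of its plate-row segment, actives on both sides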;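 also: Alexa488 bead fluorescence after subtracting the streptavidin-only scavenger bead signal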
Target sequence (Q99759 whole entry, looked up): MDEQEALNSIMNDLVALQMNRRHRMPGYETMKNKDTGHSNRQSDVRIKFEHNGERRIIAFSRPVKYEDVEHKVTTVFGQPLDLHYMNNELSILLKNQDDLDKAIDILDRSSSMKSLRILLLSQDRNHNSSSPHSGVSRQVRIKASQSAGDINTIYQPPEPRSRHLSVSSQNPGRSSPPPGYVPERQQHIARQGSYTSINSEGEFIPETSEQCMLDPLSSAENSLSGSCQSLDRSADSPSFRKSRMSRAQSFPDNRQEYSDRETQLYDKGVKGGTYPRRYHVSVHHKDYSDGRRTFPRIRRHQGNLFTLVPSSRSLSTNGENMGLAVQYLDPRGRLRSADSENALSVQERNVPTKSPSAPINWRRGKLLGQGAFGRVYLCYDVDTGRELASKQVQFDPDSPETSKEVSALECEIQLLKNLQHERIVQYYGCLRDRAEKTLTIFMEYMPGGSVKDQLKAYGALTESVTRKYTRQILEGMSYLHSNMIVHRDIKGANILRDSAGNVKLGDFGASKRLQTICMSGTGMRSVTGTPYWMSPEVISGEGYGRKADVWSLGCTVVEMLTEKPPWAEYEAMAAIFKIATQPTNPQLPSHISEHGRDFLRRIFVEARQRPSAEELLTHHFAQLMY
VIM-2 inh: VIM-2 metallo-beta-lactamase inhibitors, primary screen, biochemical, epi-absorbance readout, Pseudomonas aeruginosa enzyme; purified VIM-2, nitrocefin hydrolysis, epi-absorbance fluorescence; inhibition, % at 5.6 µM; hit rate 0.89% among 290,000; AID 1527, 2009;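 active = inhibition above the mean of all tested compounds plus 3 SD, cutoff set per screening run, cut at about 7.5% in these data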;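 also: red hydrolysis product quenches plate fluorescence so inhibitors raise well fluorescence; 0% = enzyme with DMSO and 100% = DMSO without enzyme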
MEKK2wt confirm: modulators of MEK5 binding to wildtype MEKK2, confirmation, biochemical, single concentration, multiplex bead flow cytometry. Alexa488-MEK5 binding to MEKK2 WT; actives lie on both sides. binding response (% of control), % at 10 µM. hit rate 2.4% among 5,900. AID 1892, 2009. shares compounds with MEKK3 PB1 HTS; in the data active = binding response below about 16% or above about 210%; inactive = in between
MEKK2mut-MEK5: mutant MEKK2 PB1-MEK5 binding signal retest – biochemical, single concentration, multiplex bead flow cytometry, confirmation | shares compounds with MEKK3 PB1 HTS | Alexa488-MEK5 binding to MEKK2 mutant | percent response, % at 10 µM | hit rate 2% among 5,900; in the data active = percent response mostly above about 71%, no sharp cut-off; inactive = mostly below about 38%;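 also: higher means compound restores mutant binding toward wildtype level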
MEKK3-MEK5 inh: MEKK3 wild-type PB1 binding to MEK5, inhibitors, confirmation, biochemical, bead multiplex flow cytometry, single concentration, wildtype; shares compounds with MEKK3 PB1 HTS; Alexa488-MEK5 binding to MEKK3; stronger effect = lower value; binding response (% of control), % at 10 µM; AID 1894, 2009; hit rate 1.8% among 5,900;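 active = binding response below 72% of control, or above a set upper limit, though filed actives all read lower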;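 also: 100% = DMSO only wells and 0% = binding blocked by excess unlabeled MEK5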
The depositor's hits bear a star; . = not tested or not shown; [ ] = dose if it differs, or a comment.

SMILES	IMP-1 inh	MEKK2 mut-MEK5	MEKK2wt PB1 HTS	MEKK3 PB1 HTS	VIM-2 inh	MEKK2wt confirm	MEKK2mut-MEK5	MEKK3-MEK5 inh
CCC(=O)NS(=O)(=O)c1cccnc1Nc1ccc(Cl)cc1	-3.3	2.0	102.0	102.0	-2.6	.	.	.
O=C(COC(=O)CNC(=O)c1ccc(Cl)c([N+](=O)[O-])c1)NC(=O)c1ccccc1	-0.5	-4.0	99.0	99.0	1.0	.	.	.
COc1ccc(NC(=O)c2cc3c(Cl)nc4ccccc4c3s2)cc1OC	-4.2	2.0	103.0	101.0	-2.0	.	.	.
CC/C(O)=C1\C(=O)CC(c2ccccc2)CC1=NCCc1c(C)[nH]c2ccc(C)cc12 (configuration not stated)	-2.8	-4.0	96.0	100.0	-1.0	.	.	.
CCOC(=O)C(=NC(C)C)NNc1cc(Cl)ccc1Cl	-0.9	0.0	104.0	141.0*	1.1	100.0	-1.0	100.0
COc1ccc(C2C(C(=O)Nc3cc(C)on3)c3ccccc3C(=O)N2C)cc1OC (configuration not stated)	-1.7	-15.0	0.0*[inhibitor]	0.0*[inhibitor]	-3.1	104.0	-1.0	103.0
COc1ccc(OC)c(N(C(=O)c2ccco2)C(C(=O)NC2CCCC2)c2cc(OC)c(OC)c(OC)c2)c1 (configuration not stated)	-3.0	-4.0	96.0	97.0	0.8	.	.	.
CCN1CCN(c2cc(C(C)(C)C)nc3c(-c4ccccc4)c(C)nn23)CC1	-1.9	21.0	147.0*	104.0	-1.9	131.0	12.0	103.0
COc1ccc(NS(=O)(=O)c2ccc(OC)c(OC)c2)cc1OC	-4.2	4.0	111.0	109.0	-1.2	.	.	.
CCOc1cccc2sc(N(CCCN(C)C)C(=O)Cc3ccccc3)nc12	-2.3	75.0*	180.0*	128.0	-2.0	133.0	31.0	113.0
COc1ccc(N(CC(=O)NCc2ccccc2OC)S(=O)(=O)c2c(C)nn(C)c2C)cc1	-3.4	9.0	103.0	106.0	-0.8	.	.	.
COc1ccc(C(=O)COC(=O)C2CCCN2C(=O)C23CC4CC(CC(C4)C2)C3)cc1 (configuration not stated)	-2.1	-3.0	93.0	92.0	0.7	.	.	.
CCOc1cccc2c1OC(c1cc(OC)c(OC)c(OC)c1)N1N=C(c3ccc(C)o3)CC21 (configuration not stated)	-4.5	8.0	6.0*	15.0*[inhibitor]	-1.6	93.0	-9.0	100.0
CCC1CCCCN1CCCNC(=O)COc1cc(=O)n(C)c2ccccc12 (configuration not stated)	-3.6	7.0	108.0	104.0	-1.0	.	.	.
CCN1CCN(C(c2ccc(C(F)(F)F)cc2)c2ccc3cccnc3c2O)CC1 (configuration not stated)	-3.6	40.0*	164.0*	115.0	-5.3	166.0	40.0	106.0
CCOC(=O)NC(NCc1ccccc1)(C(F)(F)F)C(F)(F)F	-2.4	1.0	111.0	137.0*	0.7	105.0	4.0	105.0
Cn1cc(CC(=O)NC2CCCCC2)c2ccccc21	-3.1	-4.0	96.0	95.0	-1.4	.	.	.
COc1ccc(Cl)cc1C(=O)Nc1ccc(NC(=O)c2ccco2)cc1	-1.4	1.0	101.0	100.0	0.6	.	.	.
Cc1ccc(CCNC(=O)CCCn2nc(C)c3c(C)n(-c4ccc(C)cc4)nc3c2=O)cc1	-1.4	6.0	106.0	103.0	-0.1	.	.	.
CC(=O)C1=C(C)NC(SCC(N)=O)=C(C#N)C1c1sccc1C (configuration not stated)	-3.9	-12.0	84.0	76.0*[inhibitor]	-3.9	110.0	7.0	107.0
CC1CCN(Cc2ccc(NC(=O)C3CCN(c4nnc(-n5cccc5)s4)CC3)cc2)CC1	-1.2	78.0*	231.0*	105.0	0.1	186.0	62.0	108.0
COc1ccc(Nc2nc(C)cc(C)c2C#N)cc1	-3.2	4.0	107.0	99.0	-2.4	.	.	.
O=C(Cn1ncc2c([nH]c3ccccc32)c1=O)NCCc1ccc(Cl)cc1	-0.6	3.0	107.0	104.0	0.2	.	.	.
Cc1nn(-c2ccccc2)c(C)c1C(=O)OCC(=O)N1c2ccccc2NC(=O)C1(C)C	-1.1	2.0	100.0	105.0	-1.2	.	.	.
O=C(Nc1ccc(Cl)cc1)c1cnc(-c2ccccc2)nc1-c1ccccc1	-1.5	-2.0	92.0	95.0	-1.1	.	.	.
SMILES	IMP-1 inh	MEKK2 mut-MEK5	MEKK2wt PB1 HTS	MEKK3 PB1 HTS	VIM-2 inh	MEKK2wt confirm	MEKK2mut-MEK5	MEKK3-MEK5 inh
Cc1cccc(-n2[nH]c(C)c(C=Nc3ccc4[nH]c(=O)[nH]c4c3)c2=O)c1	-1.1	0.0	107.0	129.0*	-2.1	123.0	11.0	104.0
CCN(CC)S(=O)(=O)c1ccc(N2CCOCC2)c(NC(=O)c2c3c(nc4ccccc24)CCC3)c1	0.5	2.0	90.0	96.0	-2.4	.	.	.
CN(C)c1ccc(C(=O)/C=C/c2cccnc2)cc1	-3.7	7.0	110.0	104.0	-1.1	.	.	.
O=C(C1=C[C@@H](c2ccc(C(F)(F)F)cc2)C[C@@H](OCCCCO)O1)N1CCN(Cc2ccccc2)CC1	-3.5	2.0	103.0	73.0*[inhibitor]	-2.3	107.0	3.0	104.0
CCOc1ccccc1NC(=O)CC1SC(=N)N(c2ccccc2)C1=O (configuration not stated)	0.0	0.0	112.0	139.0*	-1.3	107.0	6.0	108.0
CSc1cccc(CN2CCN(Cc3ccccc3)C(CCO)C2)c1 (configuration not stated)	-1.8	-15.0	58.0	48.0*[inhibitor]	-1.4	101.0	4.0	101.0
CCCN(CCC)CCNC(=O)c1cc2c(-c3ccc(Cl)cc3)nn(C)c2s1	-3.5	42.0*	184.0*	106.0	-2.4	190.0	92.0*	113.0
CCOC(=O)c1cnc2cc(Cl)c(OC)cc2c1NCC1CCCO1 (configuration not stated)	-0.9	13.0	136.0*	115.0	0.6	104.0	-1.0	106.0
O=C(O)C(Cc1c[nH]c2ccccc12)NS(=O)(=O)c1cccc(Cl)c1Cl (configuration not stated)	2.2	1.0	107.0	100.0	0.8	.	.	.
COc1ccc(C(CCNCc2ccc(OC(C)C)cc2)c2ccccc2OC)cc1 (configuration not stated)	0.0	40.0*	199.0*	111.0	-1.7	198.0	70.0*	111.0
CCC(c1nnnn1CCOC)N1CCN(Cc2ccccc2OC)CC1 (configuration not stated)	-5.1	25.0*	110.0	117.0	-4.1	111.0	5.0	104.0
COc1ccc(C2=NN(C(=O)CCC(=O)O)C(c3ccc(OC)cc3)C2)cc1 (configuration not stated)	2.4	-1.0	100.0	95.0	1.6	.	.	.
CCCNc1cc(C)c(C#N)c2nc3ccccc3n12	-3.3	4.0	104.0	110.0	3.9	.	.	.
